These results are taken from ChEMBL document CHEMBL3813636, “Toward discovery of mutant EGFR inhibitors; Design, synthesis and in vitro biological evaluation of potent 4-arylamino-6-ureido and thioureido-quinazoline derivatives” (Bioorg Med Chem, 2016).

The source made the active and inactive calls. No cut-off for these calls is given here.

The target in assay [1] is T1, Epidermal growth factor receptor (Homo sapiens, UniProt P00533). Put plainly: Inhibition of recombinant human EGFR expressed in baculovirus by fluorescence based assay.
Assay [2] concerns the target Receptor tyrosine-protein kinase erbB-2 (Homo sapiens, UniProt P04626). Description: Inhibition of His-tagged human recombinant Her2 (676 to 1255 residues) expressed in baculovirus by fluorescence based assay. The procedure, abridged: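 Her2 kinase activity was measured with an outsourced kinase-profiling service. It used a fluorescence-based coupled-enzyme format that exploits the differing sensitivity of phosphorylated and non-phosphorylated peptide substrates to proteolytic cleavage.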

The subject of assay [3] is Epidermal growth factor receptor (Homo sapiens), P00533 [L858R,T790M]. Put plainly: Inhibition of EGFR L858R/T790M double mutant (unknown origin) expressed in mouse BaF/3 cells assessed as cell growth inhibition at 10 uM after 72 hrs by MTS assay. Type of assay: cell-based. The method in brief:
(§1)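 Ba/F3 cells carrying the listed double-mutant EGFR were exposed to 10 uM compound, and growth was read by MTS assay as percent growth relative to DMSO-treated cells. Experiments were repeated at least three times.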

The subject of assay [4] is Epidermal growth factor receptor (Homo sapiens), P00533 [UNDEFINED MUTATION]. Put plainly: Inhibition of EGFR Del19/T790M double mutant (unknown origin) expressed in mouse BaF/3 cells assessed as cell growth inhibition at 10 uM after 72 hrs by MTS assay. Type of assay: cell-based. The procedure, abridged: as §1
A short description of assay [5]: Antiproliferative activity against gefitinib-sensitive human PC9 cells assessed as cell viability after 72 hrs by cell titer-glo luminescence assay. Type of assay: functional, cell-based. To be noted: PC-9, 72 h.
Assay [6] can be described thus: Antiproliferative activity against gefitinib-resistant human PC9/GR4 cells expressing Del19/T790M double mutant assessed as cell viability after 72 hrs by cell titer-glo luminescence assay. Type of assay: functional, cell-based. The following applies: PC9/GR4, 72 h.
Assay [7] in a line: Potency index, ratio of gefitinib IC50 to compound IC50 for human PC9/GR4 cells expressing Del19/T790M double mutant. Type of assay: functional.
Assay [8] is described as follows: Cytotoxicity against human BT474 cells expressing Her2 assessed as reduction in cell viability after 72 hrs by cell titer-glo luminescence assay. Format: functional, cell-based. The following applies: BT-474, 72 h.
Assay [9] deals with T1, Epidermal growth factor receptor. To be noted: PC-9, at 10 µM.
Assay [10] deals with Epidermal growth factor receptor (Homo sapiens), P00533 [UNDEFINED MUTATION]. The following applies: PC9/GR4, at 10 µM.
Assay [11] concerns the target T1, Epidermal growth factor receptor. To be noted: PC-9, at 10 µM. This is another data set of the same source.
For assay [12], the system named is Epidermal growth factor receptor (Homo sapiens), P00533 [UNDEFINED MUTATION]. The following applies: PC9/GR4, at 10 µM. This is another data set of the same source.

Receptor tyrosine-protein kinase erbB-2, sequence (P04626 whole entry, the tested form may be a part): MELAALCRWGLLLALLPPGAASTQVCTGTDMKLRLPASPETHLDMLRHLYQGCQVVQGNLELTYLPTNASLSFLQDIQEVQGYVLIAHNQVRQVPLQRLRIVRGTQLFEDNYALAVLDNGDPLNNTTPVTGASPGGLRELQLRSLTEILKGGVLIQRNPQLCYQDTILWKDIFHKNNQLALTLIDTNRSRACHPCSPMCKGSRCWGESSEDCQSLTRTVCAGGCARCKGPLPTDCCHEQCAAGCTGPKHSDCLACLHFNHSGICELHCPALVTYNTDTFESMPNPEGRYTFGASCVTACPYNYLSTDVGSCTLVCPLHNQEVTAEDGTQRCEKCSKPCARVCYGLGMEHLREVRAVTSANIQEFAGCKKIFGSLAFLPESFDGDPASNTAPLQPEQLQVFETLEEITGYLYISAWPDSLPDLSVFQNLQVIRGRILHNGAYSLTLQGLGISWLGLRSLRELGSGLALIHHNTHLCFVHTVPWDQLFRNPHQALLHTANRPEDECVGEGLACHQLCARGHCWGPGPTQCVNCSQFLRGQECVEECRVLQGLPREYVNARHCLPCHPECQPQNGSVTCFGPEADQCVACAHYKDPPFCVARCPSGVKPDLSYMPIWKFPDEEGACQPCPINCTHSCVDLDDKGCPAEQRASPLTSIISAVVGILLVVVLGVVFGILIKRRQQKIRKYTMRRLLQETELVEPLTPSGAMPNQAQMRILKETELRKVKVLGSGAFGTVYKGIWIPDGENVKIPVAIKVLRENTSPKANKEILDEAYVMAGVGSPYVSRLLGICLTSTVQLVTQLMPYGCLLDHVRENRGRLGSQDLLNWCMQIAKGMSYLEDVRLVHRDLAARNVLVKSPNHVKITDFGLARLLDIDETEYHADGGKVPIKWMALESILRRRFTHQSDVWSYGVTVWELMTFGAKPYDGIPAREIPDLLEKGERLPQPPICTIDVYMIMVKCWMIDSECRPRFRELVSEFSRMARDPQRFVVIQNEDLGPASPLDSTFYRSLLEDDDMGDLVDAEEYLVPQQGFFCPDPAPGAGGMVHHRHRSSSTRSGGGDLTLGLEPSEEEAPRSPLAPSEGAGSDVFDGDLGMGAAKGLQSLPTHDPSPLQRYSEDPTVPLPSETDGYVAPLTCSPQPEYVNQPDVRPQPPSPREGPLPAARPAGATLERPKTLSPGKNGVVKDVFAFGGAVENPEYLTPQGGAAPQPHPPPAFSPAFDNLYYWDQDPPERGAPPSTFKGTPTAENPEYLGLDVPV

For the compound `C#Cc1cccc(Nc2ncnc3ccc(NC(C)=O)cc23)c1`, the IC50 in [1] is 2.04 nM.

With `S=C(NCCN1CCOCC1)Nc1ccc2ncnc(Nc3cccc(Br)c3)c2c1`, in assay [1], the IC50 came to 1.81 nM.

Consider `Fc1cccc(COc2ccc(Nc3ncnc4ccc(NC(=S)NCCN5CCCCC5)cc34)cc2Cl)c1`, for which the IC50 in assay [2] worked out at 40.6 nM; in [5] it was 2160 nM; in [6], 5700 nM; in assay [8] it was 340 nM. Further, the “growth inhibition (GI)” value in assay [3] and in assay [4] was “Active” throughout. Besides, in [7], the “Ratio IC50” value turned out to be 3. For the same compound, the inhibition result in assay [9], in assay [10], in assay [11] and in [12] was “Active” in each case.

On to `NC(=O)Nc1ccc2ncnc(Nc3ccc(Br)cc3)c2c1`, for which the IC50 in assay [1] was 0.803 nM.

For the compound `O=C(NCCN1CCOCC1)Nc1ccc2ncnc(Nc3ccc(F)c(Cl)c3)c2c1`, the IC50 in assay [1] is 2.92 nM.

Regarding `CS(=O)(=O)CCNCc1ccc(-c2ccc3ncnc(Nc4ccc(OCc5cccc(F)c5)c(Cl)c4)c3c2)o1` [LAPATINIB], in assay [8], the IC50 amounted to 31 nM.

Take `O=C(NCCN1CCCCC1)Nc1ccc2ncnc(Nc3cccc(Br)c3)c2c1`: in assay [1], the IC50 was 0.772 nM.

For `S=C(NCCN1CCOCC1)Nc1ccc2ncnc(Nc3ccc(Cl)cc3)c2c1`, the IC50 in assay [1] came to 5.06 nM.

As for `CC(=O)Nc1ccc2ncnc(Nc3ccc(OCc4cccc(F)c4)c(Cl)c3)c2c1`, the IC50 in [1] worked out at 3.96 nM; in assay [2], 32.3 nM; in assay [5], 662 nM; in [6] it was 8310 nM; in assay [8], 57 nM. Besides, the “growth inhibition (GI)” value in assay [3] and in [4] was “Active” each time. The inhibition entry in assay [9], in [10], in assay [11] and in assay [12] was “Active” each time.

Turning to `NC(=O)Nc1ccc2ncnc(Nc3ccc(F)c(Cl)c3)c2c1`, the IC50 amounted to 0.854 nM in assay [1], 961 nM in assay [5] and 21700 nM in [6]. Besides, the inhibition entry in assay [9], in [10], in assay [11] and in assay [12] was “Active” throughout.

On to `Fc1ccc(Nc2ncnc3ccc(NC(=S)NCCN4CCOCC4)cc23)cc1Cl`, for which the IC50 in [1] came to 2.25 nM.

With `Fc1cccc(COc2ccc(Nc3ncnc4ccc(NC(=S)NCCCN5CCOCC5)cc34)cc2Cl)c1`, the IC50 in [1] is 1.5 nM; in [2], 12.1 nM.

For `S=C(NCCN1CCOCC1)Nc1ccc2ncnc(Nc3ccc(Cl)c(Cl)c3)c2c1`, in assay [1], the IC50 turned out to be 9.05 nM.

For the compound `O=C(NCCN1CCCCC1)Nc1ccc2ncnc(Nc3ccc(F)c(Cl)c3)c2c1`, in [1], the IC50 worked out at 1.06 nM.

On to `O=C(NCCN1CCOCC1)Nc1ccc2ncnc(Nc3cccc(Br)c3)c2c1`, for which the half-maximal inhibitory concentration (IC50) in assay [1] turned out to be 1.43 nM.

Consider `O=C(NCCN1CCCCC1)Nc1ccc2ncnc(Nc3ccc(OCc4cccc(F)c4)c(Cl)c3)c2c1`, for which the IC50 in [2] stood at 19.2 nM; in [5], 1580 nM; in assay [6], 2160 nM; in [8] it was 760 nM. For the same compound, the “growth inhibition (GI)” value in [3] and in assay [4] was “Active” each time. In assay [7], the “Ratio IC50” value amounted to 8. Further, the inhibition result in [9], in assay [10], in assay [11] and in [12] was “Active” throughout.

As for `NC(=O)Nc1ccc2ncnc(Nc3ccc(OCc4cccc(F)c4)c(Cl)c3)c2c1`, the 50% inhibitory concentration (IC50) in assay [1] amounted to 2.03 nM; in assay [2], 26.8 nM.

In the case of `Fc1cccc(COc2ccc(Nc3ncnc4ccc(NC(=S)NCCN5CCOCC5)cc34)cc2Cl)c1`, the IC50 in [1] amounted to 2.26 nM; in [2] it was 33.1 nM.

`Fc1ccc(Nc2ncnc3ccc(NC(=S)NCCCN4CCOCC4)cc23)cc1Cl`: the IC50 in assay [1] was below 0.495 nM.

Take `CC(=O)Nc1ccc2ncnc(Nc3ccc(F)c(Cl)c3)c2c1`: the results for the IC50 in [1], in assay [5] and in [6] were 0.662 nM, 225 nM and 12600 nM, respectively. The inhibition entry in assay [9], in [10], in assay [11] and in [12] was “Active” throughout.

`Fc1ccc(Nc2ncnc3ccc(NC(=S)NCCN4CCCCC4)cc23)cc1Cl`: the half-inhibitory concentration (IC50) in assay [1] turned out to be 3.7 nM.

With `C#Cc1cccc(Nc2ncnc3ccc(NC(N)=O)cc23)c1`, the IC50 in assay [1] worked out at 2.22 nM.
